Data set [1] in a line: Clearance in rat at 1 mg/kg, iv by LC-MS/MS analysis. It is filed as ADME, organism-based. To be noted: in vivo.
Data set [2] is described as follows: Volume of distribution at steady state in rat at 1 mg/kg, iv by LC-MS/MS analysis. The conditions noted are these: in vivo, read-out: Vdss. It is filed as ADME, organism-based.
Data set [3] is described as follows: Half life in rat at 1 mg/kg, iv by LC-MS/MS analysis. Type of data set: ADME, organism-based. The conditions noted are these: in vivo.
Data set [4] in a line: AUC in rat at 5 mg/kg, po by LC-MS/MS analysis. It is filed as ADME, organism-based. To be noted: in vivo.
A short description of data set [5]: Oral bioavailability in rat at 5 mg/kg by LC-MS/MS analysis. Type of data set: ADME, organism-based. To be noted: in vivo.
Data set [6] is described as follows: Half life in human hepatocytes at 0.5 uM by LC-MS/MS analysis. It is filed as ADME, cell-based, Hepatocyte. The gist of the method: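 Cryopreserved human hepatocytes were incubated with compound for up to 2 h, and metabolic turnover was followed to estimate half-life.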
The target of the next data set is Cytochrome P450 2C9 (Homo sapiens, UniProt P11712). Put plainly: Inhibition of CYP2C9 in human liver microsomes using diclofenac as substrate preincubated for 10 mins followed by NADPH addition and measured by LC-MS/MS analysis. It is filed as ADME.
The target in the next data set is Cytochrome P450 2C19 (Homo sapiens, UniProt P33261). Put plainly: Inhibition of CYP2C19 in human liver microsomes using mephenytoin as substrate preincubated for 10 mins followed by NADPH addition and measured by LC-MS/MS analysis. Type of data set: ADME.
For data set [7], the target named is T1, Cytochrome P450 3A4 (Homo sapiens, UniProt P08684). Put plainly: Inhibition of CYP3A4 in human liver microsomes using atorvastatin as substrate preincubated for 7 mins followed by NADPH addition and measured by LC-MS/MS analysis. It is filed as ADME.
Data set [8] has as its target T1, Cytochrome P450 3A4. Briefly: Inhibition of CYP3A4 in human liver microsomes using midazolam as substrate preincubated for 7 mins followed by NADPH addition and measured by LC-MS/MS analysis. Type of data set: ADME.
For data set [9], the target named is T1, Cytochrome P450 3A4. Put plainly: Inhibition of CYP3A4 in human liver microsomes using nifedipine as substrate preincubated for 7 mins followed by NADPH addition and measured by LC-MS/MS analysis. It is filed as ADME.
Data set [10] can be described thus: Blood clearance in rat at 1 mg/kg, iv by LC-MS/MS analysis. Type of data set: ADME, organism-based. To be noted: whole blood. The gist of the method: (§1)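 Rat and dog received a single i.v. dose of 1 mg/kg in DMSO/20% hydroxypropyl-β-cyclodextrin (10/90), pH adjusted. Clearance was taken from blood or plasma concentration–time profiles.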
The nature of data set [11]: Blood clearance in Beagle dog at 1 mg/kg, iv by LC-MS/MS analysis. It is filed as ADME, organism-based, Canis lupus familiaris. To be noted: whole blood. A digest of the protocol:
as §1

Data set [12] in a line: Plasma clearance in cynomolgus monkey at 1 mg/kg, iv by LC-MS/MS analysis. Type of data set: ADME, organism-based, Macaca fascicularis.
Data set [13] can be described thus: Plasma clearance in CD1 mouse at 1 mg/kg, iv by LC-MS/MS analysis relative to hepatic blood flow. Type of data set: ADME, organism-based. The conditions noted are these: in vivo. The gist of the method: (§2)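 Clearance expressed as a percentage of liver blood flow: compound blood or plasma clearance after i.v. dosing divided by the hepatic blood flow of that species.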

The nature of data set [14]: Blood clearance in rat at 1 mg/kg, iv by LC-MS/MS analysis relative to hepatic blood flow. It is filed as ADME, organism-based. To be noted: in vivo. A digest of the protocol:
as §2

Data set [15] is described as follows: Blood clearance in Beagle dog at 1 mg/kg, iv by LC-MS/MS analysis relative to hepatic blood flow. The conditions noted are these: in vivo. It is filed as ADME, organism-based, Canis lupus familiaris. The gist of the method:
as §2

Data set [16] can be described thus: Plasma clearance in cynomolgus monkey at 1 mg/kg, iv by LC-MS/MS analysis relative to hepatic blood flow. It is filed as ADME, organism-based, Macaca fascicularis. To be noted: in vivo. A digest of the protocol: as §2
Another data set concerns Hepatitis C virus. Put plainly: Antiviral activity against HCV genotype1 infected in human assessed as reduction in plasma viral RNA level at 420 mg, po administered as single dose. Type of data set: functional, Hepacivirus hominis, genotype 1.
Data set [17] in a line: Half life in human assessed as 5-cyclopropyl-2-(4-fluorophenyl)-N-methyl-6-(methylsulfonamido)benzofuran-3-carboxamide level. Type of data set: ADME.
Data set [18] concerns the target Voltage-gated inwardly rectifying potassium channel KCNH2 (Homo sapiens, UniProt Q12809). Put plainly: Inhibition of human ERG by patch clamp electrophysiology method. A digest of the protocol: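 hERG activity was measured by patch-clamp electrophysiology as the reduction in channel current caused by the compound, giving an IC50.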
Data set [19] in a line: Half life in rat hepatocytes at 0.5 uM by LC-MS/MS analysis. It is filed as ADME, cell-based, Hepatocyte.
In a further data set the target is T2, Cytochrome P450 1A2 (Homo sapiens, UniProt P05177).
T2 sequence (P05177 whole entry): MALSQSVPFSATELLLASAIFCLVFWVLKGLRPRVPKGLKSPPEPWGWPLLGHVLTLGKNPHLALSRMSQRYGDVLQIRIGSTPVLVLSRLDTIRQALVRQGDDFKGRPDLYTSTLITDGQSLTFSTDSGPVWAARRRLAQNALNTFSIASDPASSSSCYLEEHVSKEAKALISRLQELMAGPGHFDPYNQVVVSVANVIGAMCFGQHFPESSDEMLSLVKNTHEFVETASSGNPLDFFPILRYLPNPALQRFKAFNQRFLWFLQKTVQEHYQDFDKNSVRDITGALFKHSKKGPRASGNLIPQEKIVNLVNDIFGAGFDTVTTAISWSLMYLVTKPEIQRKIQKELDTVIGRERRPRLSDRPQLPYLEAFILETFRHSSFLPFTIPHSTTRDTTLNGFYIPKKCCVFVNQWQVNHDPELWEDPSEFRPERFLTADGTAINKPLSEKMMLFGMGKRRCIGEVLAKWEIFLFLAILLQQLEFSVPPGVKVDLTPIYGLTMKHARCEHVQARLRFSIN
Briefly: Inhibition of CYP1A2 in human liver microsomes at 0.033 to 33 uM using phenacetin as substrate preincubated for 10 mins followed by NADPH addition and measured by LC-MS/MS analysis. Type of data set: ADME.

In the next data set the target is Cytochrome P450 2D6 (Homo sapiens, UniProt P10635). Briefly: Inhibition of CYP2D6 in human liver microsomes at 0.033 to 33 uM using bufuralol as substrate preincubated for 10 mins followed by NADPH addition and measured by LC-MS/MS analysis. It is filed as ADME.
A short description of data set [20]: Blood clearance in CD1 mouse at 1 mg/kg, iv by LC-MS/MS analysis. The conditions noted are these: whole blood. Type of data set: ADME, organism-based.
The nature of data set [21]: Blood clearance in CD1 mouse at 1 mg/kg, iv by LC-MS/MS analysis relative to hepatic blood flow. The conditions noted are these: in vivo. It is filed as ADME, organism-based. A digest of the protocol:
as §2

Data set [22] is described as follows: Blood clearance in cynomolgus monkey at 1 mg/kg, iv by LC-MS/MS analysis relative to hepatic blood flow. To be noted: in vivo. It is filed as ADME, organism-based, Macaca fascicularis. A digest of the protocol: as §2

Cytochrome P450 2C19, sequence (P33261 whole entry): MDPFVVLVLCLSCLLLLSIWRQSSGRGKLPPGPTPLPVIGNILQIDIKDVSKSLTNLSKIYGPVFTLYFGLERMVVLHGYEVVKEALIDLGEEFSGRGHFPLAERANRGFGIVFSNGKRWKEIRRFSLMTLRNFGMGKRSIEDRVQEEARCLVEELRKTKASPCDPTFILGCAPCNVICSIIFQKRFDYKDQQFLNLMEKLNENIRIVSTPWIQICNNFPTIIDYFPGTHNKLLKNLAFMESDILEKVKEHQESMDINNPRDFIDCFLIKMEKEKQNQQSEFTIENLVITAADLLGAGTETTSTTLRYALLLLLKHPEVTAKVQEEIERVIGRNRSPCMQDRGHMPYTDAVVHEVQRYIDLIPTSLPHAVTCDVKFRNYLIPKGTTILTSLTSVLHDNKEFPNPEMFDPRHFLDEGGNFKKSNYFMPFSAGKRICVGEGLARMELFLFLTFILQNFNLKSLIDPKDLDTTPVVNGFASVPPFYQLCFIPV
Cytochrome P450 2C9, sequence (P11712 whole entry): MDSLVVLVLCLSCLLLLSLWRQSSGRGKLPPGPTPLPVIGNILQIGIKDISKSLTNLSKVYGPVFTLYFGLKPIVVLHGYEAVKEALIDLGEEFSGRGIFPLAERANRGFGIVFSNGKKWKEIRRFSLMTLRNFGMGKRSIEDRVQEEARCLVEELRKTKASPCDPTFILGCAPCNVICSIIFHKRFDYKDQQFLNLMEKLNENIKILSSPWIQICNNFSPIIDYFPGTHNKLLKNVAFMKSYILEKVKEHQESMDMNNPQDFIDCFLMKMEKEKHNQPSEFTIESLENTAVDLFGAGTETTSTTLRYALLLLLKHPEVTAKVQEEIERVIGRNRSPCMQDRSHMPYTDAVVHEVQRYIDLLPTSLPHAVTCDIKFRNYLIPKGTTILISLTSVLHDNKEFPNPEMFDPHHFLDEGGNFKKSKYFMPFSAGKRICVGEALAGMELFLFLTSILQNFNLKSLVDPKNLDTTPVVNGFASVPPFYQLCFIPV
T1 sequence (P08684 whole entry): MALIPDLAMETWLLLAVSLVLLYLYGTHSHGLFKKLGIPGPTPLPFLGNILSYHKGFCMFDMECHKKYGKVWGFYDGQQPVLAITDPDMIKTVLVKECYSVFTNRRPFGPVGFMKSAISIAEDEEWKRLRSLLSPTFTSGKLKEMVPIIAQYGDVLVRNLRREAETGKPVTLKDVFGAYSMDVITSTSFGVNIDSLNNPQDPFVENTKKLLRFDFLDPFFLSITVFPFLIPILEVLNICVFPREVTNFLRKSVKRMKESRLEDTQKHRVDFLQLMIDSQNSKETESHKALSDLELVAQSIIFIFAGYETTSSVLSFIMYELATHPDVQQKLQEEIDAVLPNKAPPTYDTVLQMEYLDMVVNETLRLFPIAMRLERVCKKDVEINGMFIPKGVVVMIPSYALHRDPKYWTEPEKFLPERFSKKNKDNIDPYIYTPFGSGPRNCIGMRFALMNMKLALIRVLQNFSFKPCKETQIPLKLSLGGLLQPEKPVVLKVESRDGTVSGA
Voltage-gated inwardly rectifying potassium channel KCNH2, sequence (Q12809 whole entry): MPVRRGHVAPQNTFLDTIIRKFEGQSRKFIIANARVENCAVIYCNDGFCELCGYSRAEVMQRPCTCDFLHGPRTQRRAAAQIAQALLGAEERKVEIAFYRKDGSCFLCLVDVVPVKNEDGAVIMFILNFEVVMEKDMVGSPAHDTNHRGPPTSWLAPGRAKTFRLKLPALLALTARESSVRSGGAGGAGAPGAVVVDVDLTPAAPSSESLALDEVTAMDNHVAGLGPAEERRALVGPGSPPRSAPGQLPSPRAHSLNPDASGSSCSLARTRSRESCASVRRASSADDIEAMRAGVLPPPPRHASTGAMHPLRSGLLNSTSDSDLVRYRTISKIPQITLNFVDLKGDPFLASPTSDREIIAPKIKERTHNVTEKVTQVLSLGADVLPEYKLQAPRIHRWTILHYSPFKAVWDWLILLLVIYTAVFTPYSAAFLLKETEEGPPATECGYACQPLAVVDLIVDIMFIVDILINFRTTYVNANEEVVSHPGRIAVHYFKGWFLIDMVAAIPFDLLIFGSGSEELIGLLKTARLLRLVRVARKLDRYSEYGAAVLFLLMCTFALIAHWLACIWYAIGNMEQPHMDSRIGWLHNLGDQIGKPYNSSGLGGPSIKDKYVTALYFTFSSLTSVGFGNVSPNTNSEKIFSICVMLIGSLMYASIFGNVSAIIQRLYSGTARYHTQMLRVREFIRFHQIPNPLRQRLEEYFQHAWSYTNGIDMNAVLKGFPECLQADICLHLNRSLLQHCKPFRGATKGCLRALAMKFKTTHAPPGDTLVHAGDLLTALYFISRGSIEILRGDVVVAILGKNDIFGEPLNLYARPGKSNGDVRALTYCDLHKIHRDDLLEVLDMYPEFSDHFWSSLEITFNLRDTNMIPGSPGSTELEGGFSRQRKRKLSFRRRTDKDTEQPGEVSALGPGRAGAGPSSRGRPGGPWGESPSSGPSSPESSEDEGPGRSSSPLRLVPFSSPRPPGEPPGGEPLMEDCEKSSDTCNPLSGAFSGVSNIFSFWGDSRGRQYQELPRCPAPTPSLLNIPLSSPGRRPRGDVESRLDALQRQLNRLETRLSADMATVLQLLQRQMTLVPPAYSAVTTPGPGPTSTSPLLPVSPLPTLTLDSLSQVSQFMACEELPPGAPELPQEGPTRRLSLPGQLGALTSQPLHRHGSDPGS
Cytochrome P450 2D6, sequence (P10635 whole entry): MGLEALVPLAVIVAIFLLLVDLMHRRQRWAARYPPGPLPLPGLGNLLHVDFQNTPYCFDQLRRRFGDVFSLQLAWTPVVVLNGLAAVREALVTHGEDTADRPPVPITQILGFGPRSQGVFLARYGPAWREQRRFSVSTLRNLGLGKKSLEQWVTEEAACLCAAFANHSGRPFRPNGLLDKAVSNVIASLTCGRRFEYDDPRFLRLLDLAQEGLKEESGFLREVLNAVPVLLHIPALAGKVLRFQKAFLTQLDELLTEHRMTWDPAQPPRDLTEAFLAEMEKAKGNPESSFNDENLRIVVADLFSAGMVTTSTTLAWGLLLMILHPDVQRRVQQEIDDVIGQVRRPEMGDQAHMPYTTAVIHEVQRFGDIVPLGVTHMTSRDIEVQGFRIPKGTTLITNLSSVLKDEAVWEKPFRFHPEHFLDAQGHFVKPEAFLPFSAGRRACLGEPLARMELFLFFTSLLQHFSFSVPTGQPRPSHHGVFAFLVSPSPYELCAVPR

For `CNC(=O)c1c(-c2ccc(F)cc2)oc2cc(N(Cc3ccc(B(O)O)c(F)c3)S(C)(=O)=O)c(C3CC3)cc12`, the clearance amounted to 29 mL/min/kg in [1], 29 mL/min/kg in data set [10], 11 mL/min/kg in data set [11] and 48 mL/min/kg in data set [12]. Also, the Vd in data set [2] amounted to 1.4 L/kg. Moreover, in data set [3], the half-life is 1 h. Moreover, the AUC in [4] is 700 ng·h/mL. In data set [5], the bioavailability is 23%. Also, the half-life at 0.5 µM in data set [6] is 1 h. Further, the IC50 was 4.9 µM against Cytochrome P450 2C9; 18 µM against Cytochrome P450 2C19; 7.1 µM at Cytochrome P450 3A4 [7]; more than 33 µM at Cytochrome P450 3A4 [8]; 28 µM against Cytochrome P450 3A4 [9]. In addition, the CL was 1.1% in data set [13], 37% in data set [14], 19% in data set [15] and 100% in data set [16]. Besides, the Activity with Hepatitis C virus was found to be 1.33 log10IU/ml. The t1/2 in data set [17] was found to be 45 h.
Consider `CNC(=O)c1c(-c2ccc(F)cc2)oc2cc(N(c3ccc(B(O)O)c(Cl)c3)S(C)(=O)=O)c(C3CC3)cc12`, for which the clearance in data set [1] was 5.1 mL/min/kg. Moreover, the Vd in data set [2] amounted to 1.1 L/kg. In data set [3], this compound gave a half-life of 3.7 h. The exposure (AUC) in data set [4] amounted to 4800 ng·h/mL. In data set [5], this compound registered a bioavailability of 27%. For the same compound, the half-maximal inhibitory concentration (IC50) is 2.6 µM on Cytochrome P450 2C9; 7.4 µM against Cytochrome P450 2C19; 4.2 µM against Cytochrome P450 3A4 [7]; more than 33 µM against Cytochrome P450 3A4 [8]; 8.1 µM on Cytochrome P450 3A4 [9]; 1.6 µM in data set [18].
Regarding `CNC(=O)c1c(-c2ccc(F)cc2)oc2cc(-n3ncnc3-c3ccc(B(O)O)c(F)c3)c(C3CC3)cc12`, in data set [1], the clearance worked out at 4.5 mL/min/kg. Also, the Vd in data set [2] is 0.9 L/kg. This compound showed a half-life in data set [3] of 2.6 h. In data set [4], this compound registered an area under the curve (AUC) of 7600 ng·h/mL. The bioavailability in data set [5] was 40%. In addition, the half-maximal inhibitory concentration (IC50) against Cytochrome P450 2C9 is 2.7 µM; against Cytochrome P450 2C19, 1.2 µM; against Cytochrome P450 3A4 [7], 8.9 µM; against Cytochrome P450 3A4 [8] it was more than 33 µM; on Cytochrome P450 3A4 [9] it was more than 33 µM.
For the compound `CNC(=O)c1c(-c2ccc(F)cc2)oc2cc(N(C3CCc4c(B(O)O)cccc43)S(C)(=O)=O)c(C3CC3)cc12` (stereo not given), the clearance in data set [1] is 69 mL/min/kg. Further, the Vd in data set [2] amounted to 3.5 L/kg. For the same compound, the half-life in data set [3] was 1.1 h. The compound also registered an AUC in data set [4] of 40 ng·h/mL. This compound yielded a bioavailability in [5] of 4%. This compound gave a half-life at 0.5 µM in data set [19] of 0.75 h. This compound registered a t1/2 in data set [6] (0.5 µM) of less than 0.25 h.
With `CNC(=O)c1c(-c2ccc(F)cc2)oc2cc(N(c3cc(Cl)c4c(c3)COB4O)S(C)(=O)=O)c(C3CC3)cc12`, the Vd in data set [2] stood at 0.9 L/kg. Besides, the half-life in data set [3] is 2.8 h. The compound also had an AUC in data set [4] of 5400 ng·h/mL. The half-maximal inhibitory concentration (IC50) was 22 µM against Cytochrome P450 2C9; more than 33 µM against Cytochrome P450 2C19; more than 33 µM on Cytochrome P450 3A4 [7]; more than 33 µM at Cytochrome P450 3A4 [8]; more than 33 µM against Cytochrome P450 3A4 [9]; 16 µM in data set [18]. For the same compound, the “inhibition (INH)” value at Cytochrome P450 1A2 and against Cytochrome P450 2D6 was “Active” in each case. Further, in data set [20], the clearance was 0.7 mL/min/kg. For the same compound, the CL in data set [21] is given as 0.6%; in [14], 8.9%; in [15] it was 2.1%; in data set [22] it was 13%.
`CNC(=O)c1c(-c2ccc(F)cc2)oc2cc(N(Cc3ccc(B(O)O)cc3C(F)(F)F)S(C)(=O)=O)c(C3CC3)cc12` returned a clearance in data set [1] of 3.5 mL/min/kg.
Take `CNC(=O)c1c(-c2ccc(F)cc2)oc2cc(-n3nccc3-c3ccc(B(O)O)c(F)c3)c(C3CC3)cc12`: the clearance in [1] was determined as 5.4 mL/min/kg. For the same compound, the Vd in [2] came to 1.3 L/kg. The compound also gave a half-life in [3] of 3.4 h. In addition, in [4], the exposure (AUC) is 10000 ng·h/mL. The same compound came in with a bioavailability in [5] of 64%. Moreover, the IC50 is 1.5 µM on Cytochrome P450 2C9; 23 µM against Cytochrome P450 2C19; 2 µM at Cytochrome P450 3A4 [7]; more than 33 µM against Cytochrome P450 3A4 [8]; more than 33 µM on Cytochrome P450 3A4 [9].
Consider `CNC(=O)c1c(-c2ccc(F)cc2)oc2cc(N3C(=O)OC[C@@H]3c3ccc(B(O)O)c(F)c3)c(C3CC3)cc12`, for which, in data set [1], the clearance came to 22 mL/min/kg. Moreover, the Vd in [2] was 1.3 L/kg. In addition, in [3], the half-life was 1.2 h. The same compound yielded an exposure (AUC) in data set [4] of 280 ng·h/mL. The compound also yielded a bioavailability in [5] of 8%.

The values above are taken from ChEMBL document CHEMBL4390640, “Design of N-Benzoxaborole Benzofuran GSK8175-Optimization of Human Pharmacokinetics Inspired by Metabolites of a Failed Clinical HCV Inhibitor” (J Med Chem, 2019).
